APOBEC3A inh – inhibitors of human APOBEC3A DNA deaminase; inhibition, % at 20 µM; hit rate 0.41% among 330,000; AID 493011; P31941; recombinant A3A, FAM/TAMRA ssDNA deamination fluorescence;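 active means at least 40% inhibition at 20 µM here, with at most 30% in a related deaminase screen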;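 further: plate controls were A3A with DMSO for no effect and wells lacking A3A enzyme for full effect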
Target sequence (P31941 whole entry, looked up): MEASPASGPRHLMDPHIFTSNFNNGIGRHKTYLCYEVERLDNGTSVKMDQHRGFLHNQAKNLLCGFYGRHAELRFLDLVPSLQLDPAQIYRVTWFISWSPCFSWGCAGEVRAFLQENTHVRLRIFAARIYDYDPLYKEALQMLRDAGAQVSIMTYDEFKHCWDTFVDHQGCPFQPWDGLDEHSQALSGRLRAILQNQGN
SUMO Mot1 rescue – SUMOylation pathway inhibition by Mot1-301 growth rescue; growth rescue, % at 18.8 µM; S. cerevisiae Mot1-301 growth rescue, ATP luminescence, 38.5C; percent above DMSO median, 100 means doubled; hit rate 1% among 320,000;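 active means every valid replicate shows activation above 250% relative to neutral control wells; inactive means the rest, any valid replicate at or below 250%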;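 further: OY570 slx delta 5 strain wells were the positive control but not used for scaling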
ASAP1 inh – blocks human ASAP1-stimulated Arf1 GTP hydrolysis; GDP FP detection; inhibition, % at 16.5 µM; hit rate 0.19% among 360,000; AID 624377; in the data active means inhibition above about 25%;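 further: 0% = vehicle with enzyme and substrate and 100% = no enzyme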
Target sequence (Q9ULH1 325-724 limits assumed): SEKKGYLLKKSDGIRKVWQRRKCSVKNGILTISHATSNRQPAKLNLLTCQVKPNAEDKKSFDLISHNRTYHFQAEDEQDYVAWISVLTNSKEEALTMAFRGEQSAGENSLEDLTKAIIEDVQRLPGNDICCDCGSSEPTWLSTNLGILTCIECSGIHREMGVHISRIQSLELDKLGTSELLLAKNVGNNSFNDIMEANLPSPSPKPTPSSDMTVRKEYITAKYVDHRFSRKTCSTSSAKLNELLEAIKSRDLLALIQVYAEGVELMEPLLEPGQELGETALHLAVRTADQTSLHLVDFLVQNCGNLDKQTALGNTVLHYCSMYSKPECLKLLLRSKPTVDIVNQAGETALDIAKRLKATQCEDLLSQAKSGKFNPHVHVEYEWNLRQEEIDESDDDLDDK
ARFGAP1 inh – inhibits rat ARF GTPase activating protein 1; hit rate 0.26% among 360,000; inhibition, % at 16.5 µM; Arfgap1-stimulated ARF1 GTP hydrolysis, GDP FP detection;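 active means inhibition above a per-plate limit, mean inhibition of low control wells plus 3 SD, cut at about 25% in these data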;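 further: 0% = DMSO wells with enzyme and 100% = wells lacking Arfgap1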
Target sequence (Q62848 1-136 limits assumed): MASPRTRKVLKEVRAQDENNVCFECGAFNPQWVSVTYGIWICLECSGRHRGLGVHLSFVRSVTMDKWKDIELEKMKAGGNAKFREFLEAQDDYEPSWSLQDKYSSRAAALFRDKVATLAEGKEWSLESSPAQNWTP
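System: truncated rat Arfgap1 GAP domain / Benchmarks: high control wells lacking Arfgap1, low control full reaction with DMSO / Times: compound-enzyme preincubation 20 min, reaction 120 min, detection 60 min, 25 °C / Repeats: one replicate per compound / Also added: human ARF1(Δ1-17)-GTP substrate / Measured by: Tracer-displacement fluorescence polarization with EDTA stop, 620/688 nm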
Statin myotox sup – protects C2C12 myotubes from simvastatin toxicity. rescue of ATP level, % at 7.49 µM. ATP luminescence, 48 h; scaled: DMSO 0, geranylgeraniol control 100. AID 602340. hit rate 0.78% among 330,000;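 active means mean ATP rescue above about 67%, or every replicate alone reaching that limit, limit read from the data, passing the limit was not always enough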;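 further: myotubes were challenged with 10 µM simvastatin during compound exposure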
A3G deaminase – APOBEC3G (human) deaminase inhibition | AID 493012 | recombinant A3G, ssDNA deamination FAM/TAMRA fluorescence | Q9HC16 | hit rate 0.28% among 330,000 | inhibition, % at 20 µM;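 active means inhibition of at least 40% at 20 µM, with no more than 30% in the related APOBEC3A deaminase screen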;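 further: plate controls were DMSO wells with A3G for no effect and wells lacking A3G enzyme for full effect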
An asterisk follows results filed as active; . = no result shown; ! = repeats disagree. Rows were chosen to be rich in hits. Some 2.1% of all compounds tested hit in one or more screens of this group.

SMILES | APOBEC3A inh | SUMO Mot1 rescue | ASAP1 inh | ARFGAP1 inh | Statin myotox sup | A3G deaminase
CNC(=O)COC(=O)c1nc(-n2nc(C)cc2C)ccc1Cl | 1.0 | -4.7 | 8.0 | 0.9 | 80.0* | -5.3
CO[C@H]1CN(C)C(=O)c2cc(NC(=O)c3ccccc3F)ccc2OC[C@@H](C)N(C)C[C@H]1C | . | . | . | . | -13.3 | .
O=C(O)c1cc(NN=Nc2ccc(Br)cc2)cc([N+](=O)[O-])c1 | 2.4 | 321.9* | -5.7 | 15.1 | . | -3.7
C[C@H](CO)N1C[C@H](C)[C@H](CN(C)S(=O)(=O)c2ccc(F)cc2)OCCCC[C@H](C)Oc2ccc(NS(C)(=O)=O)cc2C1=O | . | . | . | . | 105.5* | .
CN1CCN(c2ccc(NC(=O)c3ccc([N+](=O)[O-])o3)cc2Cl)CC1 | -2.0 | -1.3 | -8.1 | -0.5 | 93.6* | -17.2
COC(=O)C[C@@H]1CC[C@H]2[C@H](COc3ccc(NC(=O)c4ccc(F)cc4)cc3C(=O)N2C)O1 | . | . | . | . | -4.6 | .
COCCNC(=O)C[C@@H]1CC[C@@H]2[C@H](COC[C@@H](O)CN2Cc2cccc(-c3ccncc3)c2)O1 | . | . | . | . | -1.4 | .
O=S(=O)(N[C@@H]1CC[C@@H](CCn2cc(-c3ccccn3)nn2)O[C@H]1CO)c1cccc(F)c1 | . | . | . | . | -0.8 | .
Cc1nn(C)cc1CNC(=O)Nc1cccc(Cl)c1 | 0.6 | 347.6* | 5.8 | 18.7 | 113.0* | -0.6
CC(C)C(=O)Nc1ccc2c(c1)C(=O)N(C)[C@H]1CC[C@H](CC(=O)NCc3ccc(F)cc3)O[C@@H]1CO2 | . | . | . | . | 4.8 | .
O=[N+]([O-])c1ccc(S(=O)(=O)N2CCN(C3CCN(Cc4ccccc4)CC3)CC2)cc1 | -4.7 | 379.3* | -4.0 | -0.8 | -12.0 | -9.8
C=CCOc1cccc(C2C(C(=O)c3ccc(C)o3)=C(O)C(=O)N2Cc2ccncc2)c1 (stereo not given) | -1.9 | -3.7 | 5.1 | 3.9 | 110.2* | -4.7
CCCNC(=O)C[C@H]1C[C@@H]2c3cc(NC(=O)CC4CC4)ccc3O[C@@H]2[C@@H](CO)O1 | . | . | . | . | -4.1 | .
CC(C)c1onc(C(=O)NCc2ccc(F)cc2)c1[N+](=O)[O-] | -0.6 | 286.1* | 2.1 | -2.8 | . | -5.1
COc1ccc(OC)c(NC(=O)c2cccnc2)c1 | -1.1 | -3.2 | -6.7 | 12.5 | -7.4 | 3.1
COc1nc(OC)nc(N2CCC(C(=O)NC3CC3)CC2)n1 | 3.1 | -0.3 | -1.7 | -4.9 | . | 16.5
O=C(NCCc1ccccc1)c1cccc([N+](=O)[O-])c1 | -2.0 | 514.0* | -1.9 | 11.4 | -10.5 | -4.9
Cc1nc2nc3c(c(=O)n2[nH]1)CCC3 | 1.3 | -21.6 | -2.7 | -11.1 | . | 2.3
O=C1C(Nc2ccc(O)cc2)=C/C(=N/S(=O)(=O)c2cccs2)c2ccccc21 | . | . | 31.9* | 9.0 | . | .
COc1ccc(CNC(=O)C[C@@H]2CC[C@H]3[C@H](COc4ccc(NC(C)=O)cc4C(=O)N3C)O2)cc1 | . | . | . | . | 13.4 | .
COc1cc(C(=O)COC(=O)CNC(=O)C2CCCCC2)cc(OC)c1OC | 0.0 | 269.5* | -8.5 | 2.9 | 1.4 | -2.9
COc1ccc(OC)c(C2CC(=O)N3CN(c4cccc(Cl)c4)CSC3=C2C#N)c1 (stereo not given) | 0.0 | 11.1 | 0.7 | 9.0 | 0.8 | 39.3
CS(=O)(=O)Nc1ccc(C(=O)Nc2ccccc2C(=O)N2CCCC2)cc1 | -1.0 | 544.8* | 2.0 | -1.4 | 90.1* | -0.6
Cc1cc(=O)[nH]c(SCc2nnc(-c3ccccc3)o2)n1 | -13.6 | 8.9 | -17.2 | -9.1 | 3.6 | -4.4
Fc1ccccc1N1CCN(c2nnnn2-c2ccccc2)CC1 | 0.4 | 7.2 | -0.8 | 9.9 | 24.9 | -7.1
SMILES | APOBEC3A inh | SUMO Mot1 rescue | ASAP1 inh | ARFGAP1 inh | Statin myotox sup | A3G deaminase
COc1ccc(NC(=O)N(C)C[C@H]2Oc3ccc(NS(=O)(=O)c4c(C)noc4C)cc3C(=O)N([C@H](C)CO)C[C@@H]2C)cc1 | -0.4 | 98.3 | 0.4 | -20.7 | 123.6* | -3.3
CNC(=O)[C@@]1(C)C=C[C@@H](Cc2ccccc2)N1C(=O)OC | 1.0 | 271.5* | -4.2 | -3.7 | 0.6 | -2.8
CC(=N\Nc1ccc(Cl)cc1)/C(=N/O)C(=O)Nc1ccccc1 | -2.0 | 256.2* | 4.8 | 16.6 | 13.9 | -3.1
CC(C)CC(C(=O)Nc1oc(-c2ccco2)c(-c2ccco2)c1C#N)N1C(=O)c2ccccc2C1=O (stereo not given) | 12.3 | 65.7 | 14.4 | -5.9 | 116.9* | 3.3
C[C@H]1CN([C@@H](C)CO)C(=O)c2cccc(NC(=O)C3CC3)c2O[C@H]1CN(C)C(=O)Nc1ccccc1 | . | . | . | . | -9.1 | .
O=C(Nc1nc(-c2ccccc2)cs1)c1cccnc1 | -2.1 | 2.5 | -1.7 | 0.0 | -33.8 | -3.9
Cn1cc(/C=C2/SC(=O)N(CC(=O)Nc3ccc4c(c3)OCO4)C2=O)c2ccccc21 | -2.9 | -6.0 | -15.1 | -8.3 | . | -0.7
COc1ccc(Cl)cc1NC(=O)C(C)Sc1nncn1C (stereo not given) | -2.6 | -11.5 | -1.0 | 7.8 | 130.5* | -4.3
CC(C)(C)c1ccc(C(=O)c2c[nH]c(C(=O)NCCCn3ccnc3)c2)cc1 | -1.0 | 324.3* | 1.2 | -2.4 | . | -6.7
C[C@@H]1CN([C@H](C)CO)C(=O)c2cc(C#CC3CCCCC3)cnc2O[C@@H]1CN(C)C | . | . | . | . | -6.3 | .
CC(=O)Nc1ccc(C(=O)N/N=C/c2cc(Br)cc(Br)c2O)cc1 | -4.7 | 11.4 | 11.2 | 1.8 | -0.3 | -6.5
Cc1cc(Cl)c(S(=O)(=O)N2CCSCC2)cc1OCC(N)=O | -1.3 | -4.8 | -18.6 | -6.8 | -5.9 | -5.0
CCc1ccc(NC(=O)CN(c2cccc(C)c2)S(C)(=O)=O)cc1 | 2.7 | -19.0 | 6.8 | 15.0 | 99.9* | -3.4
COc1ccc(Cl)cc1NC(=O)CN1CCN(S(=O)(=O)N2CCOCC2)CC1 | -2.7 | 291.4* | 7.5 | 5.7 | -1.0 | -13.1
Cc1ccc2nc3c(cc(C(=O)NCCc4ccccc4)c(=N)n3CCN3CCOCC3)c(=O)n2c1 | -1.2 | -3.4 | . | . | -43.4 | -1.8
Cn1c(SCC(=O)N2CCOCC2)nnc1-c1ccco1 | -4.9 | 352.7* | 9.8 | 21.8 | -5.4 | -7.1
COCC(=O)N1[C@H](CO)[C@H]2c3ccccc3N(C(=O)C3CC3)C[C@H]21 | . | . | . | . | 3.3 | .
CC(CN1CCOCC1)OC(=O)c1ccc(Br)cc1 (stereo not given) | -4.1 | -4.9 | -2.1 | 11.9 | -0.4 | -2.5
COCCN1Cc2cccc(C(=O)Nc3ccc(-c4nc5ccccc5[nH]4)cc3)c2C1=O | 0.9 | 689.2* | -9.3 | -4.4 | . | -2.7
